Here are results for 3 compounds from article PMC9287213 (Clinical Pharmacokinetics, 2022).

Read-outs that look alike come from different tables or passages of the source.

The conditions of data set [1]: in humans; background statement, no reference given; cited from earlier work.
The test system of data set [2] is cytochrome P450 enzymes, sulfation, or glucuronidation enzymes. Particulars: background statement, no reference given; cited from earlier work.
The test system of a further data set is albumin. The following applies: in humans; background statement, no reference given; cited from earlier work.
Data set [3] is classed as in vivo, human. In outline: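 Open-label parallel single-dose study; participants grouped by baseline Child-Pugh A, B, C or normal hepatic function. One subcutaneous 5-mg injection. Plasma sampled pre-dose and 8, 12, 24, 48, 72, 96, 168, 336 h post-dose; analyte immunoprecipitated, quantified by high-resolution LC/MS, positive HESI, range 2.00–500.00 ng/mL. Noncompartmental parameters from actual sampling times; geometric mean (geometric CV%); tmax analysed nonparametrically.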

For data set [4], the system named is renal or hepatic transporters. Particulars: ref data on file, Eli Lilly and Company; cited from earlier work.
The conditions of data set [5]: cited from earlier work.
For data set [6] the following is noted: hepatic impairment studies; cited from earlier work.

Usually half-life stands for the time needed for the level to fall by half in the phase considered. By CL/F is commonly meant clearance divided by bioavailability, as obtained after extravascular dosing. In general, Tmax refers to the time from dosing to the highest level. The Vd/F is the apparent distribution volume after extravascular dosing. Turning to `CC[C@H](C)[C@H](NC(=O)[C@H](CC(C)C)NC(=O)[C@H](Cc1c[nH]c2ccccc12)NC(=O)[C@H](CCC(N)=O)NC(=O)[C@@H](NC(=O)[C@H](Cc1ccccc1)NC(=O)[C@H](C)NC(=O)[C@H](CCCCNC(=O)COCCOCCNC(=O)COCCOCCNC(=O)CC[C@H](NC(=O)CCCCCCCCCCCCCCCCCCC(=O)O)C(=O)O)NC(=O)[C@H](CCC(N)=O)NC(=O)[C@H](C)NC(=O)[C@@H](NC(=O)[C@H](CCCCN)NC(=O)[C@H](CC(=O)O)NC(=O)[C@H](CC(C)C)NC(=O)C(C)(C)NC(=O)[C@@H](NC(=O)[C@H](CO)NC(=O)[C@H](Cc1ccc(O)cc1)NC(=O)[C@H](CC(=O)O)NC(=O)[C@H](CO)NC(=O)[C@@H](NC(=O)[C@H](Cc1ccccc1)NC(=O)[C@@H](NC(=O)CNC(=O)[C@H](CCC(=O)O)NC(=O)C(C)(C)NC(=O)[C@@H](N)Cc1ccc(O)cc1)[C@@H](C)O)[C@@H](C)O)[C@@H](C)CC)[C@@H](C)CC)C(C)C)C(=O)N[C@@H](C)C(=O)NCC(=O)NCC(=O)N1CCC[C@H]1C(=O)N[C@@H](CO)C(=O)N[C@@H](CO)C(=O)NCC(=O)N[C@@H](C)C(=O)N1CCC[C@H]1C(=O)N1CCC[C@H]1C(=O)N1CCC[C@H]1C(=O)N[C@@H](CO)C(N)=O` [Tirzepatide], in data set [1], the half-life entry was “approximately 5 days”. The “metabolism via pathways involving cytochrome P450 enzymes, sulfation, or glucuronidation enzymes” value in data set [2] was “not metabolized”. The bound to albumin with albumin is 99.06%. Besides, in data set [3] (human, plasma, sc, 5 mg), the CL/F is 0.822 mL/min, the Tmax was 24 h, the Vd/F worked out at 10.6 L and the half-life was 131 h. In addition, the CL/F in data set [3] (human, plasma, sc, 5 mg, CL/F (apparent total body clearance), single 5-mg subcutaneous dose, normal hepatic function, n = 13, geometric mean (geometric CV%), noncompartmental) was 0.988 mL/min. The “VSS/F (apparent volume of distribution at steady state)” value in data set [3] (single 5-mg subcutaneous dose, normal hepatic function, n = 13, geometric mean (geometric CV%), noncompartmental) is 10.7 (20) L. The “T1/2 (half-life associated with the terminal rate constant)” value in data set [3] (single 5-mg subcutaneous dose, normal hepatic function, n = 13, geometric mean (range), noncompartmental) was 124 (101–158) h. Also, the “substrate for renal or hepatic transporters commonly involved in drug disposition” value in data set [4] is recorded as “not a substrate”. Further, in data set [5] (SURPASS-3 sub-study, 52 weeks), the “decrease in liver fat content compared with insulin degludec” value is listed as “significantly greater decrease”. Moreover, the non-alcoholic steatohepatitis-related biomarkers entry in data set [5] (post-hoc analysis of the phase II study, 26 weeks of treatment) was “improvement”.
As to semaglutide, the “impact of the severity of hepatic disease status on pharmacokinetics” value in data set [6] is “does not impact”.
For the compound dulaglutide, the “impact of the severity of hepatic disease status on pharmacokinetics” value in data set [6] was “does not impact”.
